Test results from ChEMBL document CHEMBL3297682, “Synthesis and anticancer activity of γ-(triazolyl ethylidene)butenolides and polyfunctional pyrrolinones” (Eur J Med Chem, 2014).
The source made the active and inactive calls. The rule behind the calls is not given here.

Experiments:
MCF7 [1] = experiment: Antiproliferative activity against human MCF7 cells after 24 hrs by MTT assay; type: functional, cell-based; conditions: MCF7, 24 h
Procedure, shortened: (§1)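 1×10^4 cells/well seeded in DMEM with 10% FBS and antibiotic-antimycotic, grown 24 h at 37 °C under 5% CO2. Compounds diluted in phenol red-free DMEM with 2% FBS and given for 24 h, with vehicle control. MTT (5 mg/mL, 20 µL) added for 3 h. Formazan dissolved in DMSO, absorbance read at 570 nm. IC50 is the concentration giving 50% growth inhibition.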

MDA-MB-231 [2] = experiment: Antiproliferative activity against human MDA-MB-231 cells after 24 hrs by MTT assay; type: functional, cell-based; conditions: MDA-MB-231, 24 h; procedure, shortened: as §1
PC-3 [3] = experiment: Antiproliferative activity against human PC3 cells after 24 hrs by MTT assay; type: functional, cell-based; conditions: PC-3, 24 h; procedure, shortened: as §1
HCT-116 [4] = experiment: Antiproliferative activity against human HCT116 cells after 24 hrs by MTT assay; type: functional, cell-based; conditions: HCT-116, 24 h; procedure, shortened: as §1
U-937 [5] = experiment: Antiproliferative activity against human U937 cells after 24 hrs by MTT assay; type: functional, cell-based; conditions: U-937, 24 h; procedure, shortened: as §1
HEK293 = experiment: Cytotoxicity against human HEK293 cells after 24 hrs by MTT assay; type: cell-based; conditions: HEK293, 24 h; procedure, shortened: as §1
MDA-MB-231 [6] = experiment: Induction of cell cycle arrest in human MDA-MB-231 cells assessed as accumulation at subG1 phase at IC50 concentration measured after 24 hrs by propidium iodide staining based flow cytometry; type: functional
Procedure, shortened: (§2)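 1×10^6 cells seeded in six-well plates and treated 24 h. Floating and trypsinized adherent cells pooled and fixed in 70% ethanol. Cells washed in PBS, then stained 30 min at room temperature in the dark with 30 µg/mL propidium iodide in PBS containing RNase A. DNA content measured by flow cytometry.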

MCF7 [7] = experiment: Induction of cell cycle arrest in human MCF7 cells assessed as accumulation at subG1 phase at IC50 concentration measured after 24 hrs by propidium iodide staining based flow cytometry; type: functional; procedure, shortened: as §2
PC-3 [8] = experiment: Induction of cell cycle arrest in human PC3 cells assessed as accumulation at subG1 phase at IC50 concentration measured after 24 hrs by propidium iodide staining based flow cytometry; type: functional; procedure, shortened: as §2
U-937 [9] = experiment: Induction of cell cycle arrest in human U937 cells assessed as accumulation at subG1 phase at IC50 concentration measured after 24 hrs by propidium iodide staining based flow cytometry; type: functional; procedure, shortened: as §2
HCT-116 [10] = experiment: Induction of cell cycle arrest in human HCT116 cells assessed as accumulation at subG1 phase at IC50 concentration measured after 24 hrs by propidium iodide staining based flow cytometry; type: functional; procedure, shortened: as §2
MDA-MB-231 [11] = experiment: Induction of apoptosis in human MDA-MB-231 cells assessed as viable cells at 11 uM measured after 24 hrs by Annexin-V/PI staining based flow cytometry (reference value: 71.87%); type: functional; conditions: MDA-MB-231, 24 h, read-out: Activity
Procedure, shortened: (§3)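 MDA-MB-231 cells (1×10^6) seeded in six-well plates, grown overnight, then exposed 24 h to 11 or 22 µM. Cells trypsinized, washed in PBS, stained with Annexin-V-FITC and propidium iodide using a kit, and analysed by flow cytometry. Compared with untreated vehicle control.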

MDA-MB-231 [12] = experiment: Induction of apoptosis in human MDA-MB-231 cells assessed as early apoptotic cells at 11 uM measured after 24 hrs by Annexin-V/PI staining based flow cytometry (reference value: 19.77%); type: functional; procedure, shortened: as §3
MDA-MB-231 [13] = experiment: Induction of apoptosis in human MDA-MB-231 cells assessed as late apoptotic cells at 11 uM measured after 24 hrs by Annexin-V/PI staining based flow cytometry (reference value: 6.11%); type: functional; procedure, shortened: as §3
MDA-MB-231 [14] = experiment: Induction of apoptosis in human MDA-MB-231 cells assessed as necrotic cells at 11 uM measured after 24 hrs by Annexin-V/PI staining based flow cytometry (reference value: 2.24%); type: functional; procedure, shortened: as §3
MDA-MB-231 [15] = experiment: Induction of apoptosis in human MDA-MB-231 cells assessed as viable cells at 22 uM measured after 24 hrs by Annexin-V/PI staining based flow cytometry (reference value: 71.87%); type: functional; conditions: MDA-MB-231, 24 h, read-out: Activity; procedure, shortened: as §3
MDA-MB-231 [16] = experiment: Induction of apoptosis in human MDA-MB-231 cells assessed as early apoptotic cells at 22 uM measured after 24 hrs by Annexin-V/PI staining based flow cytometry (reference value: 19.77%); type: functional; procedure, shortened: as §3
MDA-MB-231 [17] = experiment: Induction of apoptosis in human MDA-MB-231 cells assessed as late apoptotic cells at 22 uM measured after 24 hrs by Annexin-V/PI staining based flow cytometry (reference value: 6.11%); type: functional; procedure, shortened: as §3
MDA-MB-231 [18] = experiment: Induction of apoptosis in human MDA-MB-231 cells assessed as necrotic cells at 22 uM measured after 24 hrs by Annexin-V/PI staining based flow cytometry (reference value: 2.24%); type: functional; procedure, shortened: as §3
MDA-MB-231 [19] = experiment: Induction of reactive oxygen species production in human MDA-MB-231 cells after 24 hrs by DCFH-DA dye based flow cytometry; type: functional, cell-based
Procedure, shortened: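 MDA-MB-231 cells (1×10^6) seeded 24 h in six-well plates, then treated 24 h. Cells harvested, washed in PBS and fixed in absolute methanol. Cells resuspended in PBS with 15 µg/mL DCFH-DA for 30 min in the dark, then pelleted, taken up in PBS, and fluorescence read by flow cytometry.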

MDA-MB-231 [20] = experiment: Induction of apoptosis in human MDA-MB-231 cells assessed as viable cells measured after 24 hrs by Annexin-V/PI staining based flow cytometry (reference value: 84.94%); type: functional
MDA-MB-231 [21] = experiment: Induction of apoptosis in human MDA-MB-231 cells assessed as early apoptotic cells measured after 24 hrs by Annexin-V/PI staining based flow cytometry (reference value: 11.31%); type: functional
MDA-MB-231 [22] = experiment: Induction of apoptosis in human MDA-MB-231 cells assessed as late apoptotic cells measured after 24 hrs by Annexin-V/PI staining based flow cytometry (reference value: 2.91%); type: functional
MDA-MB-231 [23] = experiment: Induction of apoptosis in human MDA-MB-231 cells assessed as necrotic cells measured after 24 hrs by Annexin-V/PI staining based flow cytometry (reference value: 0.84%); type: functional
MDA-MB-231 [24] = experiment: Induction of apoptosis in human MDA-MB-231 cells assessed as viable cells compound treated 1 hr post 10 mM ROS inhibitor NAC addition measured after 24 hrs by Annexin-V/PI staining based flow cytometry (reference value: 84.94%); type: functional
MDA-MB-231 [25] = experiment: Induction of apoptosis in human MDA-MB-231 cells assessed as early apoptotic cells compound treated 1 hr post 10 mM ROS inhibitor NAC addition measured after 24 hrs by Annexin-V/PI staining based flow cytometry (reference value: 11.31%); type: functional
MDA-MB-231 [26] = experiment: Induction of apoptosis in human MDA-MB-231 cells assessed as late apoptotic cells compound treated 1 hr post 10 mM ROS inhibitor NAC addition measured after 24 hrs by Annexin-V/PI staining based flow cytometry (reference value: 2.91%); type: functional
MDA-MB-231 [27] = experiment: Induction of apoptosis in human MDA-MB-231 cells assessed as necrotic cells measured compound treated 1 hr post 10 mM ROS inhibitor NAC addition measured after 24 hrs by Annexin-V/PI staining based flow cytometry (reference value: 0.84%); type: functional
MDA-MB-231 [28] = experiment: Increase in phosphorylated p38 level in human MDA-MB-231 cells after 24 hrs by western blot analysis; type: functional, cell-based
Procedure, shortened: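 MDA-MB-231 cells (1×10^6) seeded 24 h, then treated 24 h at 11 and 22 µM. Cells lysed in ice-cold RIPA and protein measured by Bradford. 40 µg protein run on SDS-PAGE and transferred to PVDF. Membranes blocked with 1% BSA, probed overnight at 4 °C for p-p38 and total p38, then with HRP secondary for 2 h.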

MDA-MB-231 [29] = experiment: Effect on phosphorylated p38 level in human MDA-MB-231 cells at 11 uM after 24 hrs by western blot analysis pretreated with ROS inhibitor NAC; type: functional, cell-based
Procedure, shortened: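 MDA-MB-231 cells pretreated with NAC, then exposed to compound at 11 µM for 24 h. Lysates in RIPA quantified by Bradford. 40 µg protein resolved by SDS-PAGE and blotted to PVDF. Membranes blocked with 1% BSA, probed overnight at 4 °C for phospho-p38 and p38, then with HRP secondary.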

IC50 (MCF7 [1]): > 100 µM
IC50 (MDA-MB-231 [2]): 11.3 µM
IC50 (PC-3 [3]): 30.4 µM
IC50 (HCT-116 [4]): 50.3 µM
IC50 (U-937 [5]): > 100 µM
SMILES: COC1=C(OC)C(O)(CCn2cc(-c3ccc(C(C)(C)C)cc3)nn2)NC1=O (stereo not given)
IC50 (HEK293): 62 µM
Activity (MDA-MB-231 [6]): Active
Activity (MCF7 [7]): Active
Activity (PC-3 [8]): Active
Activity (U-937 [9]): Active
Activity (HCT-116 [10]): Active
viability at 11 µM (MDA-MB-231 [11]): 67.8%
Activity (MDA-MB-231 [12]): 27.35%
Activity (MDA-MB-231 [13]): 3.38%
Activity (MDA-MB-231 [14]): 1.48%
viability at 22 µM (MDA-MB-231 [15]): 48.8%
Activity (MDA-MB-231 [16]): 41.92%
Activity (MDA-MB-231 [17]): 6.95%
Activity (MDA-MB-231 [18]): 2.35%
Activity (MDA-MB-231 [19]): Active
Activity (MDA-MB-231 [20]): 56.21%
Activity (MDA-MB-231 [21]): 32.05%
Activity (MDA-MB-231 [22]): 10.98%
Activity (MDA-MB-231 [23]): 0.76%
Activity (MDA-MB-231 [24]): 81.36%
Activity (MDA-MB-231 [25]): 13.91%
Activity (MDA-MB-231 [26]): 3.61%
Activity (MDA-MB-231 [27]): 1.112%
Activity (MDA-MB-231 [28]): Dose-dependent effect
Activity (MDA-MB-231 [29]): inactive
